Experimental data from ChEMBL document CHEMBL1123594, “Antiradiation compounds. 20. 1-Methylquinolinium(and pyridinium)-2-dithioacetic acid derivatives” (J Med Chem, 1987).

Assays:
Mus musculus [1] = experiment: Percent survival was determined over a period of 30 days after intraperitoneal administration of a dose of 1.17 mg/kg in mice; type: functional; conditions: ip, 720 h
Procedure, shortened: (§1)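 Female C57 B16 mice (18-20 g), groups of 10, dosed ip in water or 10-20% aqueous ethanol (sometimes with Klucel or a Tween). Whole-body 1000-rad γ-irradiation 30 min after dosing. Survival was followed over 30 days, and animals alive beyond 30 days were counted as protected. Testing was done at Walter Reed Army Institute of Research.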

Mus musculus [2] = experiment: Percent survival was determined over a period of 30 days after intraperitoneal administration of a dose of 2.34 mg/kg in mice; type: functional; conditions: ip, 720 h; procedure, shortened: as §1
Mus musculus [3] = experiment: Percent survival was determined over a period of 30 days after intraperitoneal administration of a dose of 4.69 mg/kg in mice; type: functional; conditions: ip, 720 h; procedure, shortened: as §1
[4] = Toxic dose was determined after (ip) administration of a dose of 4.69 mg/kg in mice at 1000-rad-gamma-radiation for 30 mins; type: toxicity, organism-based; parameters: dose 4.69 mg/kg; conditions: mouse, in vivo
Procedure, shortened: (§2)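 Drug-toxicity deaths were counted within the radioprotection groups: 10 female C57 B16 mice, dosed by the route stated, then given whole-body 1000-rad γ-irradiation 30 min later. Deaths attributed to compound toxicity occurred before day 5 and were scored separately from the 30-day survival count.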

Mus musculus [5] = experiment: Percent survival was determined over a period of 30 days after intraperitoneal administration of a dose of 18.8 mg/kg in mice; type: functional; conditions: ip, 720 h; procedure, shortened: as §1
Mus musculus [6] = experiment: Percent survival was determined over a period of 30 days after intraperitoneal administration of a dose of 4.7 mg/kg in mice; type: functional; conditions: ip, 720 h; procedure, shortened: as §1
Mus musculus [7] = experiment: Percent survival was determined over a period of 30 days after intraperitoneal administration of a dose of 9.4 mg/kg in mice; type: functional; conditions: ip, 720 h; procedure, shortened: as §1
[8] = Toxic dose was determined after (ip) administration of a dose of 18.8 mg/kg in mice at 1000-rad-gamma-radiation for 30 mins; type: toxicity, organism-based; parameters: dose 18.8 mg/kg; conditions: mouse, in vivo; procedure, shortened: as §2
Mus musculus [9] = experiment: Percent protective effect was determined in mice using 849 rads for 30 min after (ip) administration of 600 mg/kg; type: functional
Mus musculus [10] = experiment: Percent protective effect was determined in mice using 849 rads for 30 min after (po) administration of 600 mg/kg; type: functional
Mus musculus [11] = experiment: Percent survival was determined over a period of 30 days after intraperitoneal administration of a dose of 2.4 mg/kg in mice; type: functional; conditions: ip, 720 h; procedure, shortened: as §1
[12] = Toxic dose was determined after (ip) administration of a dose of 9.4 mg/kg in mice at 1000-rad-gamma-radiation for 30 mins; type: toxicity, organism-based; parameters: dose 9.4 mg/kg; conditions: mouse, in vivo; procedure, shortened: as §2
Mus musculus [13] = experiment: Percent survival was determined over a period of 30 days after intraperitoneal administration of a dose of 0.6 mg/kg in mice; type: functional; conditions: ip, 720 h; procedure, shortened: as §1
Mus musculus [14] = experiment: Percent survival was determined over a period of 30 days after intraperitoneal administration of a dose of 1.2 mg/kg in mice; type: functional; conditions: ip, 720 h; procedure, shortened: as §1
Mus musculus [15] = experiment: Percent survival was determined over a period of 30 days after intraperitoneal administration of a dose of 2.3 mg/kg in mice; type: functional; conditions: ip, 720 h; procedure, shortened: as §1
[16] = Toxic dose was determined after (ip) administration of a dose of 2.3 mg/kg in mice at 1000-rad-gamma-radiation for 30 mins; type: toxicity, organism-based; parameters: dose 2.3 mg/kg; conditions: mouse, in vivo; procedure, shortened: as §2
Mus musculus [17] = experiment: Percent protective effect was determined in mice using 600 rads for 30 min after administration of 100 mg/kg; type: functional
Mus musculus [18] = species on record: Mus musculus; experiment: Percent protective effect was determined in mice using 825 rads for 30 min; type: functional
Mus musculus [19] = experiment: Percent survival was determined over a period of 30 days after intraperitoneal administration of a dose of 1200 mg/kg in mice; type: functional; conditions: ip, 720 h; procedure, shortened: as §1
Mus musculus [20] = experiment: Percent survival was determined over a period of 30 days after intraperitoneal administration of a dose of 300 mg/kg in mice; type: functional; conditions: ip, 720 h; procedure, shortened: as §1
Mus musculus [21] = experiment: Percent survival was determined over a period of 30 days after intraperitoneal administration of a dose of 600 mg/kg in mice; type: functional; conditions: ip, 720 h; procedure, shortened: as §1
[22] = Toxic dose was determined in 10-20% ethanol by ip administration in mice. The radiation protective properties were evaluated for groups of 10 mice exposed to 849-rad-gamma-radiation 30 min after dosing.; type: toxicity, organism-based; conditions: mouse, in vivo
[23] = Toxic dose was determined after (ip) administration of a dose of 1200 mg/kg in mice at 1000-rad-gamma-radiation for 30 mins; type: toxicity, organism-based; parameters: dose 1200 mg/kg; conditions: mouse, in vivo; procedure, shortened: as §2
Mus musculus [24] = experiment: Percent protective effect was determined in mice using 825 rads for 30 min after administration of 350 mg/kg; type: functional
[25] = Toxic dose was determined after (ip) administration of a dose of 9.38 mg/kg in mice at 1000-rad-gamma-radiation for 30 mins; type: toxicity, organism-based; parameters: dose 9.38 mg/kg; conditions: mouse, in vivo; procedure, shortened: as §2
Mus musculus [26] = experiment: Percent survival was determined over a period of 30 days after intraperitoneal administration of a dose of 9.38 mg/kg in mice; type: functional; conditions: ip, 720 h; procedure, shortened: as §1

CS/C(=C\c1ccc2ccccc2[n+]1C)N1CCCCC1.[I-]
survival at 1.17 mg/kg (Mus musculus [1]): 30% | survival at 2.34 mg/kg (Mus musculus [2]): 70% | survival at 4.69 mg/kg (Mus musculus [3]): 10% | LD50 at 0.5 h [4]: 5 mg/kg

CS/C(=C\c1cccc[n+]1C)N1CCOCC1.[I-]
survival at 18.8 mg/kg (Mus musculus [5]): 0% | survival at 4.7 mg/kg (Mus musculus [6]): 0% | survival at 9.4 mg/kg (Mus musculus [7]): 0% | LD50 at 0.5 h [8]: 50 mg/kg

N#CC(C(=O)N1CCCC1)=C([S-])[S-].[K+].[K+]
Protective effect (Mus musculus [9]): 80% | Protective effect (Mus musculus [10]): 30%

CS/C(=C\c1cccc[n+]1C)N1CCCCC1.[I-]
survival at 2.4 mg/kg (Mus musculus [11]): 30% | survival at 4.7 mg/kg (Mus musculus [6]): 20% | survival at 9.4 mg/kg (Mus musculus [7]): 80% | LD50 at 0.5 h [12]: 25 mg/kg

CCCCSC(=Cc1cccc[n+]1C)SCCCC.[I-]
survival at 0.6 mg/kg (Mus musculus [13]): 0% | survival at 1.2 mg/kg (Mus musculus [14]): 10% | survival at 2.3 mg/kg (Mus musculus [15]): 30% | LD50 at 0.5 h [16]: 3 mg/kg

CCOC(=O)C(C#N)=C([S-])[S-].[K+].[K+]
Protective effect (Mus musculus [17]): 50%

C=CCSC(=S)C[n+]1ccccc1.[Cl-]
Protective effect (Mus musculus [18]): >17%

CSC(=Cc1cccc(C)[n+]1C)SC.[I-]
survival at 18.8 mg/kg (Mus musculus [5]): 40% | survival at 4.7 mg/kg (Mus musculus [6]): 0% | survival at 9.4 mg/kg (Mus musculus [7]): 0% | LD50 at 0.5 h [8]: 50 mg/kg

COc1ccc2c(ccc(C=C(SC)SC)[n+]2C)c1.[I-]
survival at 2.3 mg/kg (Mus musculus [15]): 0% | survival at 4.7 mg/kg (Mus musculus [6]): 0% | survival at 9.4 mg/kg (Mus musculus [7]): 0% | LD50 at 0.5 h [12]: 30 mg/kg

O=[N+]([O-])c1ccc(CSC(=S)C[n+]2ccccc2)cc1.[Cl-]
Protective effect (Mus musculus [18]): 33%

C[n+]1c(CC(=S)[S-])cccc1CC(=S)[S-].[I-].[Na+].[Na+]
survival at 1200 mg/kg (Mus musculus [19]): 0% | survival at 300 mg/kg (Mus musculus [20]): 0% | survival at 600 mg/kg (Mus musculus [21]): 0% | LD50 at 0.5 h [22]: > 600 mg/kg | LD50 at 0.5 h [23]: > 600 mg/kg

COC(CN/C(=C/c1ccc2ccccc2[n+]1C)SC)OC.[I-]
survival at 18.8 mg/kg (Mus musculus [5]): 30% | survival at 4.7 mg/kg (Mus musculus [6]): 0% | survival at 9.4 mg/kg (Mus musculus [7]): 0% | LD50 at 0.5 h [8]: 30 mg/kg

N#CC(C#N)=C([S-])[S-].[K+].[K+]
Protective effect (Mus musculus [24]): >25%

CS/C(=C\c1ccc2cc(C)ccc2[n+]1C)N1CCOCC1.[I-]
survival at 2.34 mg/kg (Mus musculus [2]): 0% | survival at 4.69 mg/kg (Mus musculus [3]): 0% | LD50 at 0.5 h [25]: 15 mg/kg | survival at 9.38 mg/kg (Mus musculus [26]): 60%
